Experimental data from ChEMBL document CHEMBL1134272, “Enantiomeric synthesis of D- and L-cyclopentenyl nucleosides and their antiviral activity against HIV and West Nile virus” (J Med Chem, 2001).

Tested on: Human immunodeficiency virus 1
Assay: In vitro antiviral activity against HIV-1 in human PBM cells.
Assay type: functional, organism-based
Conditions: Human immunodeficiency virus 1, PBMC

Row | SMILES | EC50
1 | O=c1ccn([C@@H]2C=C(CO)[C@@H](O)[C@H]2O)c(=O)[nH]1 | > 100 µM
2 | Nc1ccn([C@H]2C=C(CO)[C@H](O)[C@@H]2O)c(=O)n1 | 58.9 µM
3 | Nc1nc(O)c2ncn([C@@H]3C=C(CO)[C@@H](O)[C@H]3O)c2n1 | > 100 µM
4 | OCC1=C[C@H](n2cnc3c(O)ncnc32)[C@@H](O)[C@H]1O | > 100 µM
5 | Nc1nc(=O)n([C@@H]2C=C(CO)[C@@H](O)[C@H]2O)cc1F | 5.34 µM
6 | O=c1[nH]c(=O)n([C@@H]2C=C(CO)[C@@H](O)[C@H]2O)cc1F | 93.1 µM
7 | Nc1ncnc2c1ncn2[C@H]1C=C(CO)[C@H](O)[C@@H]1O | > 100 µM
8 | Cc1cn([C@@H]2C=C(CO)[C@@H](O)[C@H]2O)c(=O)[nH]c1=O | > 100 µM
9 | Nc1nc(O)c2ncn([C@H]3C=C(CO)[C@H](O)[C@@H]3O)c2n1 | > 100 µM
10 | Cc1cn([C@H]2C=C(CO)[C@H](O)[C@@H]2O)c(=O)[nH]c1=O | > 100 µM
11 | O=c1[nH]c(=O)n([C@H]2C=C(CO)[C@H](O)[C@@H]2O)cc1F | > 100 µM
12 | Nc1nc(=O)n([C@H]2C=C(CO)[C@H](O)[C@@H]2O)cc1F | > 100 µM
13 | O=c1ccn([C@H]2C=C(CO)[C@H](O)[C@@H]2O)c(=O)[nH]1 | > 100 µM
14 | OCC1=C[C@@H](n2cnc3c(O)ncnc32)[C@H](O)[C@@H]1O | > 100 µM
15 | Nc1ccn([C@@H]2C=C(CO)[C@@H](O)[C@H]2O)c(=O)n1 | 0.06 µM
16 | Nc1ncnc2c1ncn2[C@@H]1C=C(CO)[C@@H](O)[C@H]1O [NEOPLANOCIN A] | 0.1 µM
17 | Cc1cn([C@H]2C[C@H](N=[N+]=[N-])[C@@H](CO)O2)c(=O)[nH]c1=O [ZIDOVUDINE] | 0.004 µM

Tested on: Human immunodeficiency virus 1
Assay: The compound was evaluated for the antiviral activity against HIV-1 in human PBM cells
Assay type: functional, organism-based
Conditions: Human immunodeficiency virus 1, PBMC

Row | SMILES | IC50
18 | Nc1nc(=O)n([C@@H]2C=C(CO)[C@@H](O)[C@H]2O)cc1F | 5.34 µM

Same assay, conditions: pbm

Row | SMILES | IC50
19 | Nc1nc(=O)n([C@@H]2C=C(CO)[C@@H](O)[C@H]2O)cc1F | 5.34 µM

Tested on: West Nile virus
Assay: In vitro antiviral activity against West Nile Virus.
Assay type: functional, organism-based
Conditions: not given
Outline: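 Lightly confluent Vero cells in 96-well plates received serial compound dilutions and then 5 CCID50 of the WNV New York isolate, with test samples in triplicate. Cells were scored visually for cytopathic effect 6 days after virus exposure. Neutral red uptake (2-3 h, 37 °C; absorbance 540 and 405 nm) was used to verify the scoring. EC50 was obtained by regression on mean ratings or on percent-of-control absorbance.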

Row | SMILES | EC50
20 | O=c1ccn([C@@H]2C=C(CO)[C@@H](O)[C@H]2O)c(=O)[nH]1 | > 200 µM
21 | Nc1ccn([C@H]2C=C(CO)[C@H](O)[C@@H]2O)c(=O)n1 | > 200 µM
22 | Nc1nc(O)c2ncn([C@@H]3C=C(CO)[C@@H](O)[C@H]3O)c2n1 | > 200 µM
23 | OCC1=C[C@H](n2cnc3c(O)ncnc32)[C@@H](O)[C@H]1O | > 200 µM
24 | Nc1nc(=O)n([C@@H]2C=C(CO)[C@@H](O)[C@H]2O)cc1F | 15 µM
25 | O=c1[nH]c(=O)n([C@@H]2C=C(CO)[C@@H](O)[C@H]2O)cc1F | > 200 µM
26 | Nc1ncnc2c1ncn2[C@H]1C=C(CO)[C@H](O)[C@@H]1O | > 200 µM
27 | Cc1cn([C@@H]2C=C(CO)[C@@H](O)[C@H]2O)c(=O)[nH]c1=O | > 200 µM
28 | Nc1nc(O)c2ncn([C@H]3C=C(CO)[C@H](O)[C@@H]3O)c2n1 | > 200 µM
29 | Cc1cn([C@H]2C=C(CO)[C@H](O)[C@@H]2O)c(=O)[nH]c1=O | > 200 µM
30 | O=c1[nH]c(=O)n([C@H]2C=C(CO)[C@H](O)[C@@H]2O)cc1F | > 200 µM
31 | Nc1nc(=O)n([C@H]2C=C(CO)[C@H](O)[C@@H]2O)cc1F | > 200 µM
32 | O=c1ccn([C@H]2C=C(CO)[C@H](O)[C@@H]2O)c(=O)[nH]1 | > 200 µM
33 | OCC1=C[C@@H](n2cnc3c(O)ncnc32)[C@H](O)[C@@H]1O | > 200 µM
34 | Nc1ccn([C@@H]2C=C(CO)[C@@H](O)[C@H]2O)c(=O)n1 | 0.2 µM
35 | O=c1cnn([C@@H]2O[C@H](CO)[C@@H](O)[C@H]2O)c(=O)[nH]1 [6-AZAURIDINE] | 1.2 µM
36 | Nc1ncnc2c1ncn2[C@@H]1C=C(CO)[C@@H](O)[C@H]1O [NEOPLANOCIN A] | > 51 µM

Tested on: not listed separately
Assay: In vitro cytotoxicity in PBM cells.
Assay type: functional, cell-based
Conditions: Homo sapiens, PBMC

Row | SMILES | IC50
37 | O=c1ccn([C@@H]2C=C(CO)[C@@H](O)[C@H]2O)c(=O)[nH]1 | > 100 µM
38 | Nc1ccn([C@H]2C=C(CO)[C@H](O)[C@@H]2O)c(=O)n1 | > 100 µM
39 | Nc1nc(O)c2ncn([C@@H]3C=C(CO)[C@@H](O)[C@H]3O)c2n1 | > 100 µM
40 | OCC1=C[C@H](n2cnc3c(O)ncnc32)[C@@H](O)[C@H]1O | > 100 µM
41 | Nc1nc(=O)n([C@@H]2C=C(CO)[C@@H](O)[C@H]2O)cc1F | 73.7 µM
42 | O=c1[nH]c(=O)n([C@@H]2C=C(CO)[C@@H](O)[C@H]2O)cc1F | > 100 µM
43 | Nc1ncnc2c1ncn2[C@H]1C=C(CO)[C@H](O)[C@@H]1O | > 100 µM
44 | Cc1cn([C@@H]2C=C(CO)[C@@H](O)[C@H]2O)c(=O)[nH]c1=O | > 100 µM
45 | Nc1nc(O)c2ncn([C@H]3C=C(CO)[C@H](O)[C@@H]3O)c2n1 | > 100 µM
46 | Cc1cn([C@H]2C=C(CO)[C@H](O)[C@@H]2O)c(=O)[nH]c1=O | > 100 µM
47 | O=c1[nH]c(=O)n([C@H]2C=C(CO)[C@H](O)[C@@H]2O)cc1F | > 100 µM
48 | Nc1nc(=O)n([C@H]2C=C(CO)[C@H](O)[C@@H]2O)cc1F | > 100 µM
49 | O=c1ccn([C@H]2C=C(CO)[C@H](O)[C@@H]2O)c(=O)[nH]1 | > 100 µM
50 | OCC1=C[C@@H](n2cnc3c(O)ncnc32)[C@H](O)[C@@H]1O | > 100 µM
51 | Nc1ccn([C@@H]2C=C(CO)[C@@H](O)[C@H]2O)c(=O)n1 | 6.5 µM
52 | Nc1ncnc2c1ncn2[C@@H]1C=C(CO)[C@@H](O)[C@H]1O [NEOPLANOCIN A] | 44.6 µM
53 | Cc1cn([C@H]2C[C@H](N=[N+]=[N-])[C@@H](CO)O2)c(=O)[nH]c1=O [ZIDOVUDINE] | > 100 µM

Tested on: CCRF-CEM
Assay: In vitro cytotoxicity in CEM cells.
Assay type: functional, cell-based
Conditions: Homo sapiens

Row | SMILES | IC50
54 | O=c1ccn([C@@H]2C=C(CO)[C@@H](O)[C@H]2O)c(=O)[nH]1 | > 100 µM
55 | Nc1ccn([C@H]2C=C(CO)[C@H](O)[C@@H]2O)c(=O)n1 | > 100 µM
56 | Nc1nc(O)c2ncn([C@@H]3C=C(CO)[C@@H](O)[C@H]3O)c2n1 | > 100 µM
57 | OCC1=C[C@H](n2cnc3c(O)ncnc32)[C@@H](O)[C@H]1O | > 100 µM
58 | Nc1nc(=O)n([C@@H]2C=C(CO)[C@@H](O)[C@H]2O)cc1F | 51.8 µM
59 | O=c1[nH]c(=O)n([C@@H]2C=C(CO)[C@@H](O)[C@H]2O)cc1F | > 100 µM
60 | Nc1ncnc2c1ncn2[C@H]1C=C(CO)[C@H](O)[C@@H]1O | > 100 µM
61 | Cc1cn([C@@H]2C=C(CO)[C@@H](O)[C@H]2O)c(=O)[nH]c1=O | > 100 µM
62 | Nc1nc(O)c2ncn([C@H]3C=C(CO)[C@H](O)[C@@H]3O)c2n1 | > 100 µM
63 | Cc1cn([C@H]2C=C(CO)[C@H](O)[C@@H]2O)c(=O)[nH]c1=O | > 100 µM
64 | O=c1[nH]c(=O)n([C@H]2C=C(CO)[C@H](O)[C@@H]2O)cc1F | > 100 µM
65 | Nc1nc(=O)n([C@H]2C=C(CO)[C@H](O)[C@@H]2O)cc1F | > 100 µM
66 | O=c1ccn([C@H]2C=C(CO)[C@H](O)[C@@H]2O)c(=O)[nH]1 | > 100 µM
67 | OCC1=C[C@@H](n2cnc3c(O)ncnc32)[C@H](O)[C@@H]1O | > 100 µM
68 | Nc1ccn([C@@H]2C=C(CO)[C@@H](O)[C@H]2O)c(=O)n1 | 0.08 µM
69 | Nc1ncnc2c1ncn2[C@@H]1C=C(CO)[C@@H](O)[C@H]1O [NEOPLANOCIN A] | 1.2 µM

Tested on: Vero
Assay: In vitro cytotoxicity in vero cells.
Assay type: functional, cell-based
Conditions: Chlorocebus sabaeus
Outline: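 Uninfected Vero cells were treated with serial compound dilutions, with toxicity controls in duplicate at each concentration, and were scored visually 6 days later. Scoring was confirmed by neutral red uptake (2-3 h, 37 °C; absorbance 540 and 405 nm) expressed as percent of control. IC50 was obtained by regression analysis.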

Row | SMILES | IC50
70 | O=c1ccn([C@@H]2C=C(CO)[C@@H](O)[C@H]2O)c(=O)[nH]1 | > 100 µM
71 | Nc1ccn([C@H]2C=C(CO)[C@H](O)[C@@H]2O)c(=O)n1 | > 100 µM
72 | Nc1nc(O)c2ncn([C@@H]3C=C(CO)[C@@H](O)[C@H]3O)c2n1 | > 100 µM
73 | OCC1=C[C@H](n2cnc3c(O)ncnc32)[C@@H](O)[C@H]1O | > 100 µM
74 | Nc1nc(=O)n([C@@H]2C=C(CO)[C@@H](O)[C@H]2O)cc1F | 27.4 µM
75 | O=c1[nH]c(=O)n([C@@H]2C=C(CO)[C@@H](O)[C@H]2O)cc1F | > 100 µM
76 | Nc1ncnc2c1ncn2[C@H]1C=C(CO)[C@H](O)[C@@H]1O | > 100 µM
77 | Cc1cn([C@@H]2C=C(CO)[C@@H](O)[C@H]2O)c(=O)[nH]c1=O | > 100 µM
78 | Nc1nc(O)c2ncn([C@H]3C=C(CO)[C@H](O)[C@@H]3O)c2n1 | > 100 µM
79 | Cc1cn([C@H]2C=C(CO)[C@H](O)[C@@H]2O)c(=O)[nH]c1=O | > 100 µM
80 | O=c1[nH]c(=O)n([C@H]2C=C(CO)[C@H](O)[C@@H]2O)cc1F | > 100 µM
81 | Nc1nc(=O)n([C@H]2C=C(CO)[C@H](O)[C@@H]2O)cc1F | > 100 µM
82 | O=c1ccn([C@H]2C=C(CO)[C@H](O)[C@@H]2O)c(=O)[nH]1 | > 100 µM
83 | OCC1=C[C@@H](n2cnc3c(O)ncnc32)[C@H](O)[C@@H]1O | > 100 µM
84 | Nc1ccn([C@@H]2C=C(CO)[C@@H](O)[C@H]2O)c(=O)n1 | 1.95 µM
85 | O=c1cnn([C@@H]2O[C@H](CO)[C@@H](O)[C@H]2O)c(=O)[nH]1 [6-AZAURIDINE] | > 100 µM
86 | Nc1ncnc2c1ncn2[C@@H]1C=C(CO)[C@@H](O)[C@H]1O [NEOPLANOCIN A] | 3.5 µM
